Fewer inactive variants are shown than the library holds.
B1: tRNA (parent)
chain: GUUCCGUUGGCGUAAUGGUAACGCGUCUCCCUCCUAAGGAGAAGACUGCGGGUUCGAGUCCCGUACGGAACG

Variants of: B1
Experiment: yeast fitness relative to wild type (ratio to wild type); higher = fitter; tRNA-Arg(CCU), competitive growth, 37 C, YPD
Method in brief: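 Gene amplicons from the start population and from each of six end populations were read by 100-nucleotide paired-end sequencing. Those end populations came from pooled Saccharomyces cerevisiae strains carrying tRNA-Arg(CCU) gene variants at the native locus, competed in YPD at 37°C for 24 hours. Fitness relative to wild type was worked out from changes in genotype frequencies. Genotypes needed ≥ 100 starting reads, and estimates < 0.5 were set to 0.5.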
Variant U2G C4U C60G has a yeast fitness of 0.54.
In the case of U2G C30U G58C G63C, the yeast fitness is reported as 0.618.
Variant U2C U26G has a yeast fitness of 0.997.
For U2G C60U, the yeast fitness was 0.782.
Variant U2C U35G A40C has a yeast fitness of 0.587.
In the case of U2G C34G G39C, the yeast fitness is reported as ≤ 0.5.
In the case of U2C U3C C34U G63A, the yeast fitness is reported as ≤ 0.5.
With U2G C11G A20U C24G C55A C61U the yeast fitness was ≤ 0.5.
In the case of U2G C31U U64G A65U, the yeast fitness is reported as ≤ 0.5.
For U2C U19A C24U G38A U54C C66A, the yeast fitness was ≤ 0.5.
Variant U2C U16G has a yeast fitness of 0.96.
In the case of U2G C4U C34G, the yeast fitness is reported as ≤ 0.5.
With U2G G6A C31G C33U U59G C66U G68A the yeast fitness was ≤ 0.5.
In the case of U2G C11G C46G G51C U53A, the yeast fitness is reported as ≤ 0.5.
In the case of U2G G6A G25A A37U A40C, the yeast fitness is reported as ≤ 0.5.
In the case of U2G C46A G68C, the yeast fitness is reported as ≤ 0.5.
With U2G A20G C33U G39A A65G the yeast fitness was ≤ 0.5.
Variant U2G C24G has a yeast fitness of 0.769.
With U2G C24A the yeast fitness was 0.82.
U2G showed a yeast fitness of 0.994.
U2C U19A gave a yeast fitness of 0.845.
Work on U2G C49U C62U yielded a yeast fitness of 0.565.
For U2G G9C A20G G25A A42C C46G C49U A69C, the yeast fitness was ≤ 0.5.
In the case of U2C U64G C66A, the yeast fitness is reported as ≤ 0.5.
With U2G C46G the yeast fitness was 0.864.
U2G C46U showed a yeast fitness of 1.01.
With U2C U28A G67A the yeast fitness was ≤ 0.5.
Variant U2G U3A has a yeast fitness of 0.736.
In the case of U2G U13C A21G U35A C55U A70G, the yeast fitness is reported as ≤ 0.5.
U2G G48C C66U showed a yeast fitness of 0.519.
With U2G C62G C66U the yeast fitness was ≤ 0.5.
In the case of U2G C46G G52A, the yeast fitness is reported as ≤ 0.5.
In the case of U2G C11U C30U C55A A65C, the yeast fitness is reported as ≤ 0.5.
For U2C U19G A69C, the yeast fitness was 0.543.
With U2C G18C A21G C27A C30U G38A the yeast fitness was ≤ 0.5.
U2G U8C C27U C46U showed a yeast fitness of 0.789.
U2C G58A G68C showed a yeast fitness of 0.645.
U2C G25A A42U A65C G67U gave a yeast fitness of 0.578.
With U2G G9C A65C G68A the yeast fitness was ≤ 0.5.
For U2G C34U U35C, the yeast fitness was ≤ 0.5.
With U2G C31G G39C C60A the yeast fitness was ≤ 0.5.
U2G C24G C29G C31G showed a yeast fitness of 0.515.
With U2G C11U G23A C46U U54A the yeast fitness was ≤ 0.5.
For U2G C5A A57U, the yeast fitness was ≤ 0.5.
With U2G C5A the yeast fitness was 0.725.
With U2G A57U the yeast fitness was 0.66.
With U2G A57G the yeast fitness was 0.82.
With U2C U19C U54A A69C the yeast fitness was ≤ 0.5.
With U2G C29A A40U the yeast fitness was ≤ 0.5.
With U2G A14U C22G C30G G58A the yeast fitness was ≤ 0.5.
In the case of U2C U32A A65G, the yeast fitness is reported as ≤ 0.5.
In the case of U2G A42U, the yeast fitness is reported as 0.804.
For U2G U7C C55U C62G C66A, the yeast fitness was ≤ 0.5.
With U2G C4U C27A C66A the yeast fitness was ≤ 0.5.
Work on U2C G67U yielded a yeast fitness of 0.81.
With U2G U7G U16C C34U U54C A65U the yeast fitness was ≤ 0.5.
In the case of U2G C49U, the yeast fitness is reported as 0.957.
Work on U2C G44A C46U A69C yielded a yeast fitness of 0.784.
For U2C U13G C22U C60G A65G, the yeast fitness was ≤ 0.5.
With U2G A57C G68U the yeast fitness was ≤ 0.5.
For U2G C11G G12C C49U, the yeast fitness was ≤ 0.5.
With U2C U47A U53A the yeast fitness was ≤ 0.5.
For U2G G68C, the yeast fitness was 0.705.
For U2C G50C C60G, the yeast fitness was ≤ 0.5.
U2C G39U gave a yeast fitness of 0.819.
With U2G A36G G51A the yeast fitness was ≤ 0.5.
With U2G G12C C49U the yeast fitness was ≤ 0.5.
With U2G C4A U16C C31U A70U the yeast fitness was ≤ 0.5.
With U2G G48A G58C A65U G67C the yeast fitness was ≤ 0.5.
With U2G G48A G58A the yeast fitness was 0.614.
In the case of U2G G9C A20G A42C C46G C49U, the yeast fitness is reported as 0.602.
For U2G C33A C49G, the yeast fitness was ≤ 0.5.
Variant U2C U32G has a yeast fitness of 0.674.
U2G A70G showed a yeast fitness of 1.07.
U2G A70U gave a yeast fitness of 0.917.
With U2G C22U U32C the yeast fitness was ≤ 0.5.
U2G A14U gave a yeast fitness of 0.502.
In the case of U2G C4U C11G G18C U32C C34U A45U A70U, the yeast fitness is reported as ≤ 0.5.
With U2G C33G A45G A70U the yeast fitness was ≤ 0.5.
For U2C G23C C31G C33U A42G G67U, the yeast fitness was ≤ 0.5.
For U2C G25A G52A, the yeast fitness was ≤ 0.5.
U2G A45U C66U showed a yeast fitness of 0.555.
In the case of U2G C27A C34G A65G, the yeast fitness is reported as ≤ 0.5.

Reference: the RNAGym collection of RNA variant scans (doi:10.1126/science.aae0568)
